Rows were chosen to be rich in hits. Some 2.3% of all compounds tested hit in one or more screens of this group.
PAX8 reporter = inhibitors of PAX8 transcriptional activity in RMG-I cells. inhibition, % at 12.6 µM. RMG-I TPO-luciferase reporter, SteadyGlo, 24 h. 1.2% of 360,000 active. AID 652154;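 active = mean replicate inhibition at least 60% with every replicate also reaching 60%; inconclusive = only one of the two criteria is met; inactive = mean below 60% and not all replicates reaching 60%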;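 also: luciferase light reporting Pax8 driven TPO promoter activity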
Env fusion inh = HIV envelope-mediated fusion inhibition | HeLa-JRFL Env/CEM21 cell fusion, luciferase | inhibition, % at 12.3 µM | 1.1% of 360,000 active | AID 651610;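 active = mean replicate inhibition score of at least 50 and every replicate individually at or above 50; inconclusive = only one of the two criteria met; inactive = mean below 50 and not all replicates reaching 50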
Arr AP2 block = blocks beta-arrestin peptide binding to AP2 adaptin. FITC-arrestin peptide / GST-AP2 beads, flow cytometry; AP2 beta2 appendage carries R879A mutation. inhibition, % at 10 µM. 0.31% of 340,000 active;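 active = inhibition above a set limit, near 3 SD of compounds lacking own fluorescence, cut at about 54% in these data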
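Measured by: flow cytometry, FL1 (488/535 nm); Material: AP2 appendage R879A on GSH beads; Evaluation: percent response; Timing: pre-incubation 12 min, peptide binding 1 h, room temperature; Also added: 50 nM FITC-arrestin peptide; Medium: PBS with 0.05% Tween 20 and 0.1% BSA.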
Glyco luc inh = blocks N-linked glycosylation in D54 reporter cells; reporter increase, % at 12.5 µM; 0.23% of 360,000 active; D54 ERlucT glycosylation luciferase reporter, 24 h; percent of 100 nM tunicamycin response;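 active = mean luciferase reporter signal, scaled so untreated is 0 and the glycosylation-blocking control 100, at or above a set limit in every replicate; inconclusive = mean reaches the limit but not every replicate does; inactive = mean below the limit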;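 also: luciferase carries N-glycosylation sites so blocking glycosylation raises the light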
PfHsp90 set2 = inhibits growth of yeast expressing Plasmodium falciparum Hsp90. S. cerevisiae expressing PfHsp90, BacTiter-Glo ATP, 48 h; yeast lacking PDR1 and PDR3 efflux regulators. inhibition, % at 9.4 µM. 0.32% of 310,000 active. AID 504621;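 active = every replicate shows inhibition above about 80%, whatever the replicate mean, limit read from the data; inconclusive = mean inhibition reaches the set limit but some replicate falls short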
Rtt109 HAT inh = inhibitors of Candida albicans Rtt109/Vps75 histone acetyltransferase | Q5AAJ8 | purified Rtt109/Vps75, ThioGlo CoA-SH fluorescence, 4 h | inhibition, % at 34.9 µM | 0.16% of 330,000 active | AID 540336;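 active = inhibition of at least 50% in every replicate; inconclusive = best replicate reaches 50% inhibition but some replicates fall short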
Target sequence (Q5AAJ8 whole entry, looked up): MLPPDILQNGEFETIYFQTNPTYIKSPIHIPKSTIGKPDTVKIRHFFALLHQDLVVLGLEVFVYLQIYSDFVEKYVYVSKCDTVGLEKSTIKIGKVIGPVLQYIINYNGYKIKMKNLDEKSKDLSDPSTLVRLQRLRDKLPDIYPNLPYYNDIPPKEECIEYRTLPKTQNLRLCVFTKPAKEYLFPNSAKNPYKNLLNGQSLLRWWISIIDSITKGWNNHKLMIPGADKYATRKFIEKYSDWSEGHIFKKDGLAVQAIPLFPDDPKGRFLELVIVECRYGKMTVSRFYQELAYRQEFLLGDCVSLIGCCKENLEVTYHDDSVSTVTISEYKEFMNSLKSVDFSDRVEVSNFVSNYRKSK
A number is an active result; – = inactive; ? = inconclusive; · = no result shown; ! = a repeat was not active; [ ] = remark or other dose.

SMILES	PAX8 reporter	Env fusion inh	Arr AP2 block	Glyco luc inh	PfHsp90 set2	Rtt109 HAT inh
COCC(=O)N1CC(=O)N2[C@H](CO)[C@H](c3ccc(C#CC(C)C)cc3)[C@@H]2C1	–	·	·	·	·	·
O=C1Nc2cc(C(=O)NCCN3CCCCCC3)ccc2S/C1=C/c1ccccc1F	–	–	·	–	·	·
CC1=C(C(=O)OCc2ccc3c(c2)OCO3)C(c2ccc(F)cc2)NC(=O)N1 (centres undefined)	·	100	–	–	–	–
Nc1nc2ccccc2[nH]1	–	–	–	–	–	–
Cc1noc(C)c1NC(=O)N(C)C[C@@H]1Oc2ccc(NC(=O)Nc3ccc(F)cc3)cc2CC(=O)N([C@@H](C)CO)C[C@@H]1C	–	–	·	·	·	·
COc1ccc(-c2c[n+](CC(=O)N3c4ccccc4Sc4ccccc43)c3n2CCC3)cc1	76	–	–	–	–	–
CC(=O)Nc1ccc(C(=O)N/N=C/c2ccccc2OCc2ccccc2)cc1	–	–	–	41	–	–
COc1ccc(C(C(=O)NC2CCCCC2)N(C(=O)CCl)c2ccc(C)cc2)cc1 (centres undefined)	111	56	–	–	–	–
CC(=O)c1cccc(-c2ccc3c(c2)C(C)(Cc2ccccc2C#N)C(=O)N3)c1 (centres undefined)	–	–	·	–	·	·
COc1ccc(-c2nn(C)c(=O)c3ccccc23)cc1NC(=O)Cn1nc(C)c2ccccc2c1=O	·	76	–	–	–	–
C[C@H]1CN([C@@H](C)CO)C(=O)Cc2cc(NC(=O)CCC(F)(F)F)ccc2O[C@H]1CN(C)Cc1ccc(-c2ccccc2)cc1	–	–	–	–	–	–
C[C@@H]1CN([C@@H](C)CO)C(=O)c2cc(-c3ccncc3)cnc2O[C@H]1CN(C)C(=O)C1CCCCC1	·	–	·	·	·	·
Cc1cc(C)c(C(=O)/C=C/c2cccc3ccccc23)c(=O)[nH]1	99	–	–	–	–	–
O=C(C[C@@H]1CC[C@@H]2[C@H](COC[C@@H](O)CN2C(=O)Nc2ccc(Cl)c(Cl)c2)O1)NCc1ccc(Cl)cc1	96	·	·	·	·	·
O=C(C1CCC1)N1CC(=O)N2[C@H](C1)[C@H](c1ccc(C#Cc3cccc(F)c3)cc1)[C@@H]2CO	81.3	·	·	·	·	·
Cc1cc(C)c2nc(SCC(=O)N3CC(=O)Nc4ccccc43)c(C#N)cc2c1	96.7	–	–	–	·	–
C/C(=N/NC(=O)c1cccs1)c1ccc(NC(=O)COc2ccc(Cl)cc2Cl)cc1	·	–	–	40	–	–
C[C@H](CO)N1C[C@H](C)[C@H](CN(C)C(=O)Nc2ccc(C(F)(F)F)cc2)Oc2c(NC(=O)Nc3ccc(F)cc3)cccc2C1=O	–	–	·	·	·	·
CC(C)C#Cc1ccc2c(c1)O[C@@H](CN(C)S(=O)(=O)c1cn(C)cn1)[C@H](C)CN([C@H](C)CO)S2(=O)=O	–	·	·	·	·	·
CSc1ccccc1NC(=O)CN1CCN(c2ccccn2)CC1	–	–	–	–	–	–
C[C@@H]1CN([C@H](C)CO)C(=O)c2cc(NC(=O)CCC(F)(F)F)ccc2O[C@@H](C)CCCCO[C@H]1CN(C)S(=O)(=O)c1ccc(Cl)cc1	–	–	·	·	·	·
Cc1ccc(C(=O)O/N=C(\N)c2ccccn2)cc1C	83	–	–	–	–	–
O=[N+]([O-])c1cc(-c2nnc(-c3ccccc3)o2)ccc1Oc1ccc(Cl)cc1	98	·	–	–	–	–
O=C(CCNC(=O)c1ccccc1)NCc1ccccc1F	–	·	–	–	–	–
CN1C(=O)N(C)N(Cc2ccccc2)C(=O)N1Cc1ccccc1	–	–	·	·	·	·
SMILES	PAX8 reporter	Env fusion inh	Arr AP2 block	Glyco luc inh	PfHsp90 set2	Rtt109 HAT inh
C[C@@H]1CN([C@H](C)CO)S(=O)(=O)c2ccc(C3=CCCCC3)cc2O[C@@H]1CN(C)S(=O)(=O)c1ccc(F)cc1	·	58[16.7 µM]	·	·	·	·
COc1ccccc1NC(=O)N[C@H]1CC[C@H](CCNS(=O)(=O)c2ccccc2)O[C@H]1CO	–	–	·	·	·	·
C[C@@H]1CCCCO[C@H](CN(C)Cc2ccc(C(F)(F)F)cc2)[C@H](C)CN([C@@H](C)CO)C(=O)c2cc(NS(=O)(=O)c3ccc(Cl)cc3)ccc2O1	104.7	?	·	·	·	·
CCC(=O)N[C@@H]1C=C[C@H](CC(=O)NCCN2CCCCC2)O[C@H]1CO	–	–	·	·	·	·
COc1ccc(-c2ccc([C@H]3[C@@H](C#N)N(C(=O)NC4CCCCC4)[C@H]3CO)cc2)cc1	–	·	·	·	·	·
COc1ccc(-c2cnc3c(NC=O)cc(-c4ccccc4)cn23)cc1OC	–	–	·	–	·	·
COc1cccc(NC(=O)Nc2ccc3c(c2)C(=O)N(C)C[C@H](OC)[C@@H](C)CN(C)[C@@H](C)CO3)c1	–	–	·	·	·	·
CCCNc1ncnc2c1cnn2C1CCCCO1 (centres undefined)	–	–	–	–	–	–
COc1ccc(C)cc1NS(=O)(=O)c1ccc(-c2cnc(C3CC3)o2)cc1	99	–	–	–	–	–
Cc1cc(C(F)(F)F)c(C#N)c(SCC(=O)Nc2nc3ccccc3s2)n1	–	–	–	–	–	–
CC(C)(C)c1ccc(-n2nc(C#N)c(Cl)cc2=O)cc1	112	–	–	–	100	–
COc1cc(C(=O)N/N=C/c2ccc3c(c2)c2ccccc2n3C)ccc1O	–	–	–	34	–	–
COCC(=O)N(C)C[C@H]1Oc2ncc(C3=CCCCC3)cc2C(=O)N([C@@H](C)CO)C[C@@H]1C	·	–	·	·	·	·
c1csc(CNc2ncnc3sccc23)c1	·	80	–	–	–	–
C/C=C/c1cnc2c(c1)C(=O)N([C@H](C)CO)C[C@H](C)[C@@H](CN(C)C(=O)NCCC)O2	·	–	·	·	·	·
O=C(O)/C=C/C(=O)NCc1ccccc1	82	·	–	–	–	–
CCN(CC)CCN1C(=O)c2cccc3cc(N)cc(c23)C1=O	–	–	–	60	–	–
C[C@H](CO)N1C[C@H](C)[C@H](CN(C)Cc2ccc(Oc3ccccc3)cc2)Oc2ccc(N(C)C)cc2CC1=O	–	–	·	·	·	·
COc1ccc(CN(C)C[C@H]2OCCCC[C@H](C)Oc3ccc(NS(=O)(=O)c4ccc(OC)cc4)cc3C(=O)N([C@@H](C)CO)C[C@@H]2C)cc1	–	–	·	·	·	·
O=C(C[C@@H]1C[C@H]2c3cc(NS(=O)(=O)c4ccc(F)cc4)ccc3O[C@H]2[C@H](CO)O1)NCc1ccc(Cl)cc1	78	–	·	·	·	·
C[C@H](CO)N1C[C@H](C)[C@H](CN(C)Cc2ccc(Cl)c(Cl)c2)Oc2c(NC(=O)c3ccncc3)cccc2C1=O	–	–	·	·	·	·
COCC1CCN(Cc2cn(Cc3ccccc3)nc2-c2cc3ccccc3o2)CC1	–	–	–	–	·	–
O=C(C[C@@H]1CC[C@H]2[C@@H](COC[C@H](O)CN2C(=O)Nc2ccc(Cl)c(Cl)c2)O1)NCc1ccc(Cl)cc1	95	·	·	·	·	·
C[C@@H]1CN([C@@H](C)CO)C(=O)c2cc(NC(=O)Nc3ccccc3)ccc2O[C@@H](C)CCCCO[C@H]1CN(C)S(=O)(=O)c1ccc(Cl)cc1	–	–	·	·	·	·
COCCSc1nnc(NC(=O)CCS(=O)(=O)c2ccccc2)s1	80	–	–	–	–	–
COc1cc(/C=N/NC(=O)c2cc(-c3cccn3C)n[nH]2)cc(OC)c1OC	·	–	–	68	·	–
CC(=O)Nc1nc(C)c(-c2csc(Nc3cccc([N+](=O)[O-])c3)n2)s1	·	·	–	–	–	–
